Source: ChEMBL document CHEMBL1142414, “Comprehensive mechanistic analysis of hits from high-throughput and docking screens against beta-lactamase” (J Med Chem, 2008)

Biological target: not listed separately
Assay: Inhibition of beta-lactamase AmpC in presence of 0.1% Triton X-100
Outline: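 Cuvette assay with 1 nM AmpC β-lactamase and 200 µM nitrocefin, Triton X-100 at either 0.00002 or 0.1%. Compound and enzyme preincubated 5 min, then substrate added to start the reaction. Nitrocefin hydrolysis read at 482 nm by UV–visible spectrophotometry at room temperature.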
With `CC(C)(C)OC(=O)NCCc1nnc(S(=O)(=O)Cc2ccc(Cl)cc2Cl)o1` the IC50 was < 1 µM. In the case of `O=C(CC1(O)C(=O)Nc2cc(Cl)cc(Cl)c21)c1ccccc1O` (centres undefined), the IC50 is reported as > 600 µM. For `Cc1ccc(C)n1C(Cc1ccccc1)C(=O)O` (centres undefined), the IC50 was > 600 µM. In the case of `CCOC(=O)/C(C(C)=O)=C1\OC(=O)c2ccccc21`, the IC50 is reported as 58 µM. In the case of `C[C@H]1[C@H]2C=C[C@@H]1[C@@H](C(=O)O)[C@@H]2c1c2ccc(=O)c(O)c-2oc2c(O)c(O)ccc12`, the IC50 is reported as > 600 µM. `CCCC12CN(C(=O)c3ccc(OC)cc3)CC(C)(CN(C(=O)c3ccc(OC)cc3)C1)C2=O` gave an IC50 of 95 µM. In the case of `O=C(Nc1nc2n(n1)C(c1ccccc1)C=C(c1ccccc1)N2)c1ccco1` (centres undefined), the IC50 is reported as < 600 µM. With `CC(C)(C)OC(=O)NCc1nnc(S(=O)(=O)Cc2ccc(Cl)cc2Cl)o1` the IC50 was < 1 µM. In the case of `CS(=O)(=O)N1CCC(C(=O)N2CCC(Cc3ccccc3)CC2)CC1`, the IC50 is reported as > 600 µM. For `CCOC(=O)SC1=N/C(=C/c2ccc(N(C)C)cc2)C(=O)S1`, the IC50 was > 600 µM.

Biological target: T1, Cruzipain (Trypanosoma cruzi, UniProt P25779)
T1 sequence (P25779 whole entry): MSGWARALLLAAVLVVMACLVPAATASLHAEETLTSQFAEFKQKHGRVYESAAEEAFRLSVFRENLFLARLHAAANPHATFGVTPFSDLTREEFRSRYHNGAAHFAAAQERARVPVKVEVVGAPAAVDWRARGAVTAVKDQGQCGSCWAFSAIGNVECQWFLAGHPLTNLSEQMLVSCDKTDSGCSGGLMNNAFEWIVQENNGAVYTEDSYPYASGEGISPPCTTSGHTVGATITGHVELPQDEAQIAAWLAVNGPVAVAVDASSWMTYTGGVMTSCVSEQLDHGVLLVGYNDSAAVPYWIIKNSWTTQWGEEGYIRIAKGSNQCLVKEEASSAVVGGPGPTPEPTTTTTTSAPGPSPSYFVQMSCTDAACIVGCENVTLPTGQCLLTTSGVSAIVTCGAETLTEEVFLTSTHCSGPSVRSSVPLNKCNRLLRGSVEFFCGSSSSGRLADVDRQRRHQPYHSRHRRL
Assay: Inhibition of cruzain in presence of 0.01% Triton X-100
Outline: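 Recombinant cruzain (10 nM) in 0.1 M sodium acetate pH 5.5 with 5 mM DTT and 0.01% Triton X-100, substrate 2.5 µM Z-Phe-Arg-AMC. Cleavage read fluorimetrically in 96-well format, excitation 355 nm, emission 460 nm.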
`CC(C)(C)OC(=O)NCCc1nnc(S(=O)(=O)Cc2ccc(Cl)cc2Cl)o1` showed an IC50 of 470 µM. With `O=C(CC1(O)C(=O)Nc2cc(Cl)cc(Cl)c21)c1ccccc1O` (centres undefined) the IC50 was 170 µM. For `Cc1ccc(C)n1C(Cc1ccccc1)C(=O)O` (centres undefined), the IC50 was > 600 µM. For `CCOC(=O)/C(C(C)=O)=C1\OC(=O)c2ccccc21`, the IC50 was < 600 µM. In the case of `C[C@H]1[C@H]2C=C[C@@H]1[C@@H](C(=O)O)[C@@H]2c1c2ccc(=O)c(O)c-2oc2c(O)c(O)ccc12`, the IC50 is reported as 45 µM. In the case of `CCCC12CN(C(=O)c3ccc(OC)cc3)CC(C)(CN(C(=O)c3ccc(OC)cc3)C1)C2=O`, the IC50 is reported as > 600 µM. For `CC(C)(C)OC(=O)NCc1nnc(S(=O)(=O)Cc2ccc(Cl)cc2Cl)o1`, the IC50 was 410 µM. For `CCOC(=O)SC1=N/C(=C/c2ccc(N(C)C)cc2)C(=O)S1`, the IC50 was 73 µM.

Biological target: not listed separately
Assay: Inhibition of malate dehydrogenase
Outline: (§1)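 Malate dehydrogenase (2 nM) incubated 5 min with inhibitor, then reaction started with 200 µM oxaloacetic acid plus 200 µM NADH. In the no-preincubation variant, inhibitor, oxaloacetate and NADH were mixed first and enzyme was added last. NADH consumption followed at 340 nm.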
With `CC(C)(C)OC(=O)NCCc1nnc(S(=O)(=O)Cc2ccc(Cl)cc2Cl)o1` the IC50 was > 600 µM. In the case of `Cc1ccc(C)n1C(Cc1ccccc1)C(=O)O` (centres undefined), the IC50 is reported as 15 µM. In the case of `C[C@H]1[C@H]2C=C[C@@H]1[C@@H](C(=O)O)[C@@H]2c1c2ccc(=O)c(O)c-2oc2c(O)c(O)ccc12`, the IC50 is reported as 18 µM. In the case of `CCCC12CN(C(=O)c3ccc(OC)cc3)CC(C)(CN(C(=O)c3ccc(OC)cc3)C1)C2=O`, the IC50 is reported as > 600 µM. With `CC(C)(C)OC(=O)NCc1nnc(S(=O)(=O)Cc2ccc(Cl)cc2Cl)o1` the IC50 was > 600 µM. `CCOC(=O)SC1=N/C(=C/c2ccc(N(C)C)cc2)C(=O)S1` gave an IC50 of 200 µM.

Tested on: not listed separately
Assay: Inhibition of chymotrypsin in presence of 0.1% Triton X-100
Outline: (§2)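 Chymotrypsin (28 nM) preincubated 5 min with inhibitor, then reaction started with 200 µM N-succinyl-Ala-Ala-Pro-Phe p-nitroanilide. In the no-preincubation variant, inhibitor and substrate were mixed first and enzyme was added to start. Progress read at 410 nm.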
With `CC(C)(C)OC(=O)NCCc1nnc(S(=O)(=O)Cc2ccc(Cl)cc2Cl)o1` the IC50 was < 1 µM. In the case of `O=C(CC1(O)C(=O)Nc2cc(Cl)cc(Cl)c21)c1ccccc1O` (centres undefined), the IC50 is reported as > 600 µM. In the case of `Cc1ccc(C)n1C(Cc1ccccc1)C(=O)O` (centres undefined), the IC50 is reported as > 600 µM. With `C[C@H]1[C@H]2C=C[C@@H]1[C@@H](C(=O)O)[C@@H]2c1c2ccc(=O)c(O)c-2oc2c(O)c(O)ccc12` the IC50 was > 600 µM. In the case of `CCCC12CN(C(=O)c3ccc(OC)cc3)CC(C)(CN(C(=O)c3ccc(OC)cc3)C1)C2=O`, the IC50 is reported as > 600 µM. For `O=C(Nc1nc2n(n1)C(c1ccccc1)C=C(c1ccccc1)N2)c1ccco1` (centres undefined), the IC50 was 27 µM. With `CC(C)(C)OC(=O)NCc1nnc(S(=O)(=O)Cc2ccc(Cl)cc2Cl)o1` the IC50 was < 1 µM. With `CS(=O)(=O)N1CCC(C(=O)N2CCC(Cc3ccccc3)CC2)CC1` the IC50 was > 600 µM. Molecule `CCOC(=O)SC1=N/C(=C/c2ccc(N(C)C)cc2)C(=O)S1` has an IC50 of 8 µM.

Tested on: not listed separately
Assay: Inhibition of chymotrypsin
Outline: as §2
For `CC(C)(C)OC(=O)NCCc1nnc(S(=O)(=O)Cc2ccc(Cl)cc2Cl)o1`, the IC50 was < 1 µM. For `O=C(CC1(O)C(=O)Nc2cc(Cl)cc(Cl)c21)c1ccccc1O` (centres undefined), the IC50 was > 600 µM. Molecule `Cc1ccc(C)n1C(Cc1ccccc1)C(=O)O` (centres undefined) has an IC50 of 570 µM. `C[C@H]1[C@H]2C=C[C@@H]1[C@@H](C(=O)O)[C@@H]2c1c2ccc(=O)c(O)c-2oc2c(O)c(O)ccc12` showed an IC50 of 67 µM. For `CCCC12CN(C(=O)c3ccc(OC)cc3)CC(C)(CN(C(=O)c3ccc(OC)cc3)C1)C2=O`, the IC50 was < 1 µM. In the case of `O=C(Nc1nc2n(n1)C(c1ccccc1)C=C(c1ccccc1)N2)c1ccco1` (centres undefined), the IC50 is reported as 7 µM. In the case of `CC(C)(C)OC(=O)NCc1nnc(S(=O)(=O)Cc2ccc(Cl)cc2Cl)o1`, the IC50 is reported as < 1 µM. For `CS(=O)(=O)N1CCC(C(=O)N2CCC(Cc3ccccc3)CC2)CC1`, the IC50 was > 600 µM. With `CCOC(=O)SC1=N/C(=C/c2ccc(N(C)C)cc2)C(=O)S1` the IC50 was < 1 µM.

Biological target: not listed separately
Assay: Inhibition of malate dehydrogenase in presence of 0.1% Triton X-100
Outline: as §1
With `Cc1ccc(C)n1C(Cc1ccccc1)C(=O)O` (centres undefined) the IC50 was > 600 µM. For `C[C@H]1[C@H]2C=C[C@@H]1[C@@H](C(=O)O)[C@@H]2c1c2ccc(=O)c(O)c-2oc2c(O)c(O)ccc12`, the IC50 was 45 µM. With `CC(C)(C)OC(=O)NCc1nnc(S(=O)(=O)Cc2ccc(Cl)cc2Cl)o1` the IC50 was > 600 µM. In the case of `CCOC(=O)SC1=N/C(=C/c2ccc(N(C)C)cc2)C(=O)S1`, the IC50 is reported as > 600 µM.

Biological target: T1, Cruzipain
Assay: Inhibition of cruzain
`CC(C)(C)OC(=O)NCCc1nnc(S(=O)(=O)Cc2ccc(Cl)cc2Cl)o1` gave an IC50 of 95 µM. For `O=C(CC1(O)C(=O)Nc2cc(Cl)cc(Cl)c21)c1ccccc1O` (centres undefined), the IC50 was 73 µM. In the case of `Cc1ccc(C)n1C(Cc1ccccc1)C(=O)O` (centres undefined), the IC50 is reported as < 1 µM. In the case of `CCOC(=O)/C(C(C)=O)=C1\OC(=O)c2ccccc21`, the IC50 is reported as < 600 µM. For `C[C@H]1[C@H]2C=C[C@@H]1[C@@H](C(=O)O)[C@@H]2c1c2ccc(=O)c(O)c-2oc2c(O)c(O)ccc12`, the IC50 was 95 µM. For `CCCC12CN(C(=O)c3ccc(OC)cc3)CC(C)(CN(C(=O)c3ccc(OC)cc3)C1)C2=O`, the IC50 was > 600 µM. `CC(C)(C)OC(=O)NCc1nnc(S(=O)(=O)Cc2ccc(Cl)cc2Cl)o1` showed an IC50 of 95 µM. In the case of `CCOC(=O)SC1=N/C(=C/c2ccc(N(C)C)cc2)C(=O)S1`, the IC50 is reported as < 1 µM.

Biological target: not listed separately
Assay: Inhibition of beta-lactamase AmpC
Outline: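 Cuvette assay with 1 nM AmpC β-lactamase and 200 µM nitrocefin, Triton X-100 at either 0.00002 or 0.1%. Compound and enzyme preincubated 5 min, then substrate added to start the reaction.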
With `CC(C)(C)OC(=O)NCCc1nnc(S(=O)(=O)Cc2ccc(Cl)cc2Cl)o1` the IC50 was < 1 µM. In the case of `O=C(CC1(O)C(=O)Nc2cc(Cl)cc(Cl)c21)c1ccccc1O` (centres undefined), the IC50 is reported as > 600 µM. For `Cc1ccc(C)n1C(Cc1ccccc1)C(=O)O` (centres undefined), the IC50 was 95 µM. For `CCOC(=O)/C(C(C)=O)=C1\OC(=O)c2ccccc21`, the IC50 was 43 µM. `C[C@H]1[C@H]2C=C[C@@H]1[C@@H](C(=O)O)[C@@H]2c1c2ccc(=O)c(O)c-2oc2c(O)c(O)ccc12` gave an IC50 of 70 µM. `CCCC12CN(C(=O)c3ccc(OC)cc3)CC(C)(CN(C(=O)c3ccc(OC)cc3)C1)C2=O` showed an IC50 of 15 µM. With `O=C(Nc1nc2n(n1)C(c1ccccc1)C=C(c1ccccc1)N2)c1ccco1` (centres undefined) the IC50 was < 600 µM. In the case of `CC(C)(C)OC(=O)NCc1nnc(S(=O)(=O)Cc2ccc(Cl)cc2Cl)o1`, the IC50 is reported as < 1 µM. With `CS(=O)(=O)N1CCC(C(=O)N2CCC(Cc3ccccc3)CC2)CC1` the IC50 was > 600 µM. Work on `CCOC(=O)SC1=N/C(=C/c2ccc(N(C)C)cc2)C(=O)S1` yielded an IC50 of 60 µM.
